The subject of data set [1] is Trypanosoma brucei brucei. The experiment in a line: Antiparasitic activity against bloodstream form of Trypanosoma brucei brucei Lister 427 measured after 48 hrs by alamar blue assay. In kind it is functional.
The next data set concerns DNA. The experiment in a line: Binding affinity to DNA (unknown origin) assessed as change in melting temperature at 2:1 compound to DNA ratio by UV-visible spectrophotometry. Type of data set: nucleic-acid assay. A digest of the protocol:
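Duplex oligomer at 6 × 10⁻⁶ M in 10 mM PBS (pH 7.4) with 50 mM NaCl was annealed (90 °C, then unaided cooling) and mixed at 2 S-MGB:1 helix; the reference had no ligand. Samples were heated 10–90 °C and cooled 80–10 °C at 0.5 °C min⁻¹, with A260 recorded. Tm came from a Boltzmann sigmoid fit; three repeats.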

A further data set has as its system Enterococcus faecalis. The data set can be described thus: Antibacterial activity against Enterococcus faecalis ATCC 51299 measured after 18 hrs by two-fold serial dilution method. Type of data set: functional.
In a further data set the test system is Staphylococcus aureus. The experiment in a line: Antibacterial activity against Staphylococcus aureus ATCC 43300 measured after 18 hrs by two-fold serial dilution method. In kind it is functional.
For data set [2], the system named is Trypanosoma congolense. The data set can be described thus: Antitrypanosomal activity against bloodstream form of Trypanosoma congolense measured after 48 hrs by alamar blue assay. In kind it is functional, organism-based. In a few lines: (§1)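 Bloodstream-form T. congolense IL3000 and derived diminazene-resistant lines were grown at 34 °C in humidified 5% CO2 in supplemented MEM with 20% goat serum. Cells at 2.5×10^5 per mL were seeded into serial compound dilutions and incubated 48 h. 0.49 mM resazurin solution was then added for a further 24 h.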

For data set [3], the system named is Trypanosoma brucei brucei. The data set can be described thus: Antiparasitic activity against bloodstream form of tbat1-/- deficient Trypanosoma brucei brucei measured after 48 hrs by alamar blue assay. Type of data set: functional, organism-based.
Data set [4] can be described thus: Cytotoxicity against rat L6 cells assessed as reduction in cell viability measured after 69 hrs by alamar blue assay. In kind it is toxicity, cell-based.
A short description of data set [5]: Diffusion coefficient of compound in 50% v/v pH 5 sodium acetate buffer in DMSO-d6 at 1.5 mM by DOSY analysis. Type of data set: physicochemical. The note with it: pH 5, 1500 µM.
A short description of data set [6]: Aggregation property of compound in 70% v/v 0.1 M pH 5 sodium acetate buffer in DMSO-d6 at 1.5 mM by 1H-NMR spectra analysis. Type of data set: physicochemical. The note with it: pH 5, 1500 µM. A digest of the protocol: (§2)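 Proton NMR series at a fixed 1.5 mM S-MGB. DMSO-d6 was stepped down by 5% from 80% to 25% by adding 0.1 M pH 5 sodium acetate buffer, giving twelve solvent compositions per compound.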

Data set [7] can be described thus: Resistance factor, ratio of EC50 for bloodstream form of tbat1-/- deficient Trypanosoma brucei brucei to EC50 for wild-type bloodstream form of Trypanosoma brucei brucei. Type of data set: functional.
A short description of data set [8]: Aggregation property of compound at 1.5 mM by 1H-NMR spectra analysis. The note with it: 1500 µM.
Data set [9] is described as follows: Aggregation property of compound in 0.1 M pH 5 sodium acetate buffer at 1.5 mM by 1H-NMR spectra analysis. The note with it: pH 5, 1500 µM. In kind it is physicochemical.
A short description of data set [10]: Resistance factor, ratio of EC50 for bloodstream form of diminazene-resistant Trypanosoma congolense DimR to EC50 for bloodstream form of wild-type Trypanosoma congolense. Type of data set: functional. In a few lines: (§3)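 The ratio was taken from Alamar Blue EC50s for resistant and wild-type IL3000 bloodstream-form T. congolense. Cells at 2.5×10^5 per mL were grown at 34 °C in 5% CO2 in supplemented MEM with compound for 48 h, then with resazurin for 24 h.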

The test system of data set [11] is Trypanosoma congolense. The data set can be described thus: Antitrypanosomal activity against bloodstream form of diminazene-resistant Trypanosoma congolense EMS MUT DimR measured after 48 hrs by alamar blue assay. Type of data set: functional, organism-based. A digest of the protocol:
as §1

Data set [12] relates to Trypanosoma brucei brucei. The data set can be described thus: Antiparasitic activity against bloodstream form of Trypanosoma brucei brucei B48 measured after 48 hrs by alamar blue assay. Type of data set: functional, organism-based. The note with it: B48, 48 h.
Data set [13] in a line: Resistance factor, ratio of EC50 for bloodstream form of Trypanosoma brucei brucei B48 to EC50 for wild-type bloodstream form of Trypanosoma brucei brucei. In kind it is functional.
Data set [14] in a line: Resistance factor, ratio of EC50 for bloodstream form of diminazene-resistant Trypanosoma congolense EMS MUT DimR to EC50 for wild-type bloodstream form of Trypanosoma congolense. Type of data set: functional. In a few lines: as §3
Data set [15] deals with Trypanosoma congolense. The data set can be described thus: Antitrypanosomal activity against bloodstream form of Trypanosoma congolense IL3000 measured after 48 hrs by alamar blue assay. The note with it: IL3000, 48 h. Type of data set: functional, organism-based. A digest of the protocol: as §1
In data set [16] the test system is Trypanosoma congolense. The experiment in a line: Antitrypanosomal activity against bloodstream form of diminazene-resistant Trypanosoma congolense DimR measured after 48 hrs by alamar blue assay. In kind it is functional, organism-based. A digest of the protocol:
as §1

The test system of the next data set is Leishmania donovani. The experiment in a line: Antileishmanial activity against Leishmania donovani MHOM/ET/67:LV82 amastigotes infected in BMDM cell measured after 48 hrs by luciferase assay. Type of data set: functional, organism-based. The note with it: MHOM/ET/67:LV82, BMDM. In a few lines:
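Bone marrow-derived macrophages (0.5×10^5/well) were infected at a 20:1 […] ratio with luciferase-expressing L. donovani LV82. Free parasites were removed at 24 h post-infection, then doubling dilutions were added, starting at 25 or 20 μg mL⁻¹ from a 1 mg mL⁻¹ DMSO stock. At 72 h, luciferin (150 μg mL⁻¹) was added and bioluminescence suppression read against controls.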

Data set [17] deals with Trypanosoma brucei brucei. The experiment in a line: Antiparasitic activity against wild-type Trypanosoma brucei brucei measured after 48 hrs by alamar blue assay. In kind it is functional, organism-based.
Data set [18] in a line: Aggregation property of compound in 45% DMSO-d6:55% 0.1 M pH 5 sodium acetate buffer at 1.5 mM by 1H-NMR spectra analysis. In kind it is physicochemical. The note with it: pH 5, 1500 µM. A digest of the protocol: as §2
For another data set, the system named is Trypanosoma vivax. The data set can be described thus: Antitrypanosomal activity against Trypanosoma vivax STIB 719 by [3H]-hypoxanthine incorporation assay. In kind it is functional, organism-based.

In brackets after ≈: the same amount, converted by molar mass.

`COc1cccc(/C=C/c2ccc(C(=O)Nc3cc(C(=O)Nc4cc(C(=O)NCCN5CCOCC5)n(C)c4)n(C)c3)cc2)c1`: in [1], the EC50 worked out at 780 nM. Also, in the data set with DNA, the ΔTm amounted to 10 °C. Also, the MIC80 with Enterococcus faecalis was 25 µM (≈ 15.3 µg/mL); in the data set with Staphylococcus aureus, 6.25 µM (≈ 3.82 µg/mL).

In turn, `COc1cccc(/C=C/c2ccc(C(=O)Nc3cc(C(=O)NCCN4CCOCC4)n(C)c3)cc2)c1` registered an EC50 in data set [1] of more than 50000 nM. The shift in melting temperature (ΔTm) with DNA came out at 0 °C. Besides, the MIC80 against Enterococcus faecalis and against Staphylococcus aureus was more than 50 µM each time.

`CN1CCN(C(=O)c2cc(NC(=O)c3ccc(/C=C/c4cnc5ccccc5c4)cc3)cn2C)CC1`: the ΔTm in the data set on DNA turned out to be 2 °C.

Turning to `Cn1cc(NC(=O)c2ccc(/C=C/c3cnc4ccccc4c3)cc2)cc1C(=O)NCCN1CCOCC1`, the EC50 stood at 3400 nM in the data set with Trypanosoma congolense [2]; 3120 nM in [1]; 550 nM in data set [3]; 3200 nM in the data set on Trypanosoma congolense [11]; 600 nM in [12]; 870 nM with Trypanosoma congolense [15]. Moreover, the EC50 in the data set with Trypanosoma congolense [16] stood at 3100 nM; with Leishmania donovani, 1600 nM; in data set [17] it was 1200 nM; in the data set with Trypanosoma vivax, 760 nM. For the same molecule, in data set [4], the EC50 at 69 h came to 6700 nM. Besides, the D in data set [5] is 1.75 10^-10 m²/s. Besides, the outcome in data set [6], in data set [8], in [9] and in data set [18] was Active. In addition, the Ratio EC50 came out at 0.5 in [7], 0.9 in data set [10], 0.5 in data set [13] and 0.9 in [14]. Also, the shift in melting temperature (ΔTm) in the data set on DNA stood at 10 °C. The MIC80 in the data set on Enterococcus faecalis and against Staphylococcus aureus was more than 50 µM throughout.

Turning to `COc1ccc(/C=C/c2ccc(C(=O)Nc3cc(C(=O)NN(C)C)n(C)c3)cn2)cc1`, the EC50 in data set [1] was more than 50000 nM. Also, the ΔTm in the data set on DNA is 0 °C. Also, the MIC80 with Enterococcus faecalis and in the data set with Staphylococcus aureus was more than 50 µM in each case.

In turn, `COc1cccc(/C=C/c2ccc(C(=O)Nc3cc(C(=O)N4CCN(C)CC4)n(C)c3)cc2)c1` gave an EC50 in [1] of more than 50000 nM. Moreover, the thermal shift (ΔTm) in the data set with DNA came to 0 °C. In addition, the MIC80 against Enterococcus faecalis and with Staphylococcus aureus was more than 50 µM each time.

In data set [1], `Cn1cc(NC(=O)c2cc(NC(=O)c3ccc(/C=C/c4cnc5ccccc5c4)cc3)cn2C)cc1C(=O)NCCN1CCOCC1` [MGB-BP-3] showed an EC50 of less than 190 nM. Besides, in data set [5], the D was 1.07 10^-10 m²/s. Also, the result in data set [8], in [9] and in [18] was Active. Moreover, the ΔTm in the data set on DNA was found to be 20 °C. Moreover, the MIC80 in the data set with Enterococcus faecalis was determined as 0.78 µM (≈ 0.493 µg/mL); in the data set on Staphylococcus aureus, 0.2 µM (≈ 0.126 µg/mL).

Take `CN[C@H](CC(C)C)C(=O)N[C@H]1C(=O)N[C@@H](CC(N)=O)C(=O)N[C@H]2C(=O)N[C@H]3C(=O)N[C@H](C(=O)N[C@H](C(=O)O)c4cc(O)cc(O)c4-c4cc3ccc4O)[C@H](O)c3ccc(c(Cl)c3)Oc3cc2cc(c3O[C@@H]2O[C@H](CO)[C@@H](O)[C@H](O)[C@H]2O[C@H]2C[C@](C)(N)[C@H](O)[C@H](C)O2)Oc2ccc(cc2Cl)[C@H]1O` [VANCOMYCIN]: the values for the MIC80 in the data set on Enterococcus faecalis and in the data set with Staphylococcus aureus were 6.25 µM (≈ 9.06 µg/mL) and 0.39 µM (≈ 0.565 µg/mL), respectively.

In data set [1], `COc1ccc(/C=C/c2ccc(C(=O)Nc3cc(C(=O)N4CCN(C)CC4)n(C)c3)cn2)cc1` came in with an EC50 of more than 50000 nM. Also, in the data set with DNA, the ΔTm is 0 °C. Moreover, the MIC80 against Enterococcus faecalis and with Staphylococcus aureus was more than 50 µM each time.

As for `COc1cccc(/C=C/c2ccc(C(=O)Nc3cc(C(=O)NN(C)C)n(C)c3)cc2)c1`, the ΔTm with DNA worked out at 0 °C.

In the case of `N=C(N)c1ccc(/N=N/Nc2ccc(C(=N)N)cc2)cc1` [DIMINAZENE], the EC50 was 200 nM in the data set on Trypanosoma congolense [2]; 500 nM in [1]; 180 nM in [3]; 2300 nM in the data set on Trypanosoma congolense [11]; 80 nM in data set [12]; 130 nM with Trypanosoma congolense [15]. The EC50 in the data set with Trypanosoma congolense [16] amounted to 2100 nM; in data set [17], 30 nM; in the data set with Trypanosoma vivax it was 170 nM. Moreover, the Ratio EC50 is 5.9 in data set [7], 9.5 in [10], 2.6 in data set [13] and 10.9 in [14].

As for `COc1ccc(/C=C/c2ccc(C(=O)Nc3cc(C(=O)Nc4cc(C(=O)NCCN5CCOCC5)n(C)c4)n(C)c3)cn2)cc1`, a half-maximal effect in data set [1] (EC50) was put at 1560 nM. Also, the ΔTm in the data set with DNA came to 12 °C. Besides, the MIC80 is 3.12 µM (≈ 1.91 µg/mL) with Enterococcus faecalis and 1.56 µM (≈ 0.954 µg/mL) with Staphylococcus aureus.

The record behind these values is ChEMBL document CHEMBL5136964, “Truncated S-MGBs: towards a parasite-specific and low aggregation chemotype” (RSC Med Chem, 2021).
